Reference: ChEMBL document CHEMBL1212784, “Structure-microbicidal activity relationship of synthetic fragments derived from the antibacterial alpha-helix of human lactoferrin” (2010)
≈ marks a conversion by molar mass, not a printed value. Positions of bridges follow the written chain, without caps; N, C: chain ends. Non-standard residues stand in square brackets, D forms with d. Residues, ends and D or L forms follow the SMILES beside them. Orn = NCCC[C@H](N)C(=O)O

Legend:
[1] = Antimicrobial activity against Escherichia coli O6 K5 incubation in bactopeptone; type: functional
Method in brief: (§1)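 Microplate killing assay in 1% Bactopeptone (pH 7.0). Log-phase organisms (BHI overnight, 2 h subculture, 37°C, washed), final ~2 × 10^5 cells/ml, with twofold peptide dilutions, 37°C humid chamber 2 h (or 20 h where stated). 5 μl drops plated on blood agar overnight; MMC99 = lowest concentration giving ≥99% inoculum reduction; duplicates.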

[2] = system: Staphylococcus aureus; assay: Antimicrobial activity against Staphylococcus aureus 1800 (CCUG 1800) incubation in bactopeptone; type: functional; method in brief: as §1
[3] = system: Candida albicans; assay: Antimicrobial activity against Candida albicans ATCC […] incubation in bactopeptone; type: functional; details: ATCC 64549; method in brief: as §1
[4] = system: Candida albicans; assay: Antimicrobial activity against […] Candida albicans ATCC […] incubated in diluted brain heart infusion medium; type: functional; details: ATCC 6454
Method in brief: (§2)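 Log-phase cells (BHI overnight at 37°C with shaking, subcultured 2 h, washed) at about 2 × 10^5 cells/ml final, exposed to twofold peptide dilutions in duplicate or triplicate. Medium: BHIdil (1/100 of 3.4% BHI, pH 6.7–6.9) or 1% Bactopeptone (pH 7.0). 2 h at 37°C, humid. 5-μl drops plated on blood agar overnight for CFU. MMC99 is the lowest concentration giving ≥99% kill.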

[5] = Antimicrobial activity against Escherichia coli O6 K5 incubated in diluted brain heart infusion medium; type: functional
Method in brief: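 Microplate assay in diluted BHI (1/100 of 3.4%, pH 6.7 to 6.9), log-phase cells at ~2 × 10^5 cells/ml, twofold peptide dilutions, 2 h at 37°C in humid chamber; drops plated on blood agar, CFU counted; MMC99 = minimum concentration giving ≥99% killing of inoculum; duplicates.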

[6] = system: Staphylococcus aureus; assay: Antimicrobial activity against methicillin resistant Staphylococcus aureus MRS3525 incubated in diluted brain heart infusion medium; type: functional; method in brief: as §2
[7] = system: Staphylococcus aureus; assay: Antimicrobial activity against methicillin resistant Staphylococcus aureus MRS3525 incubated in bactopeptone; type: functional; method in brief: as §2
[8] = system: Candida albicans; assay: Antimicrobial activity against Candida albicans ATCC […] using in brain heart infusion medium(dil) after 2 hrs at 10 ug/ml; type: functional, ATCC 64549
Method in brief: (§3)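 Single-concentration screen: log-phase organisms (~2 × 10^5 cells/ml) incubated 2 h at 37°C in diluted BHI (1/100 of 3.4%, pH 6.7 to 6.9) with 25 μg/ml peptide (10 μg/ml for E. coli O6 and C. albicans); viable counts on blood agar; scored as ≥99% killed or not; duplicates.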

[9] = system: Escherichia coli; assay: Antimicrobial activity against Escherichia coli O14 using in brain heart infusion medium(dil) after 2 hrs at 25 ug/ml; type: functional; method in brief: as §3
[10] = system: Klebsiella pneumoniae; assay: Antimicrobial activity against Klebsiella pneumoniae CCUG 9997 using in brain heart infusion medium(dil) after 2 hrs at 25 ug/ml; type: functional; method in brief: as §3
[11] = system: Enterococcus faecalis; assay: Antimicrobial activity against Enterococcus faecalis ATCC 19433 using in brain heart infusion medium(dil) after 2 hrs at 25 ug/ml; type: functional; method in brief: as §3
[12] = system: Staphylococcus aureus; assay: Antimicrobial activity against Staphylococcus aureus 1800 (CCUG 1800) using in brain heart infusion medium(dil) after 2 hrs at 25 ug/ml; type: functional; method in brief: as §3
[13] = system: Escherichia coli; assay: Antimicrobial activity against Escherichia coli O6 using in brain heart infusion medium(dil) after 2 hrs at 10 ug/ml; type: functional; method in brief: as §3
[14] = system: Pseudomonas aeruginosa; assay: Antimicrobial activity against Pseudomonas aeruginosa CCUG 551 using in brain heart infusion medium(dil) after 2 hrs at 25 ug/ml; type: functional; method in brief: as §3
[15] = system: Staphylococcus epidermidis; assay: Antimicrobial activity against Staphylococcus epidermidis CCUG 18000A using in brain heart infusion medium(dil) after 2 hrs at 25 ug/ml; type: functional; method in brief: as §3

Row | MIC99 [1] | MIC99 [2] | MIC99 [3] | Molecule | MIC99 [4] | MIC99 [5] | MIC99 [6] | MIC99 [7] | other results
1 | 12 µg/mL (≈ 3.92 µM) | 25 µg/mL (≈ 8.17 µM) | 50 µg/mL (≈ 16.3 µM) | CC[C@H](C)[C@H](NC(=O)[C@@H]1CSSC[C@H](NC(=O)[C@H](CCCCN)NC(=O)[C@@H](NC(=O)[C@H](C)NC(=O)[C@H](CCC(=O)O)NC(C)=O)[C@@H](C)O)C(=O)N[C@@H](Cc2ccccc2)C(=O)N[C@@H](CCC(N)=O)C(=O)N[C@@H](Cc2c[nH]c3ccccc23)C(=O)N[C@@H](CCCCN)C(=O)N[C@@H](CCCNC(=N)N)C(=O)N[C@@H](CC(N)=O)C(=O)N[C@@H](CCSC)C(=O)N[C@@H](CCCNC(=N)N)C(=O)N[C@@H](CCCCN)C(=O)N[C@@H](C(C)C)C(=O)N[C@@H](CCCNC(=N)N)C(=O)NCC(=O)N2CCC[C@H]2C(=O)N2CCC[C@H]2C(=O)N[C@@H](C(C)C)C(=O)N[C@@H](CO)C(=O)N1)C(=O)N[C@@H](CCCCN)C(=O)N[C@@H](CCCNC(=N)N)C(N)=O (Ac-EATKCFQWKRNMRKVRGPPVSCIKR-NH2; disulfide 5-22) | – | – | – | – | –
2 | 100 µg/mL (≈ 33.2 µM) | 50 µg/mL (≈ 16.6 µM) | 37 µg/mL (≈ 12.3 µM) | CC[C@H](C)[C@H](NC(=O)[C@@H]1CSSC[C@H](NC(=O)[C@H](CCCCN)NC(=O)[C@@H](NC(=O)[C@H](C)NC(=O)[C@H](CCC(=O)O)NC(C)=O)[C@@H](C)O)C(=O)N[C@@H](Cc2ccccc2)C(=O)N[C@@H](CCC(N)=O)C(=O)N[C@@H](Cc2c[nH]c3ccccc23)C(=O)N[C@@H](CCC(N)=O)C(=O)N[C@@H](CCCNC(=N)N)C(=O)N[C@@H](C)C(=O)N[C@@H](CCSC)C(=O)N[C@@H](CCCNC(=N)N)C(=O)N[C@@H](CCCCN)C(=O)N[C@@H](C(C)C)C(=O)N[C@@H](CCCNC(=N)N)C(=O)NCC(=O)N2CCC[C@H]2C(=O)N2CCC[C@H]2C(=O)N[C@@H](C(C)C)C(=O)N[C@@H](CO)C(=O)N1)C(=O)N[C@@H](CCCCN)C(=O)N[C@@H](CCCNC(=N)N)C(N)=O (Ac-EATKCFQWQRAMRKVRGPPVSCIKR-NH2; disulfide 5-22) | – | – | – | – | –
3 | – | – | – | H-CAQWQRNMRKVR-OH | 12 µg/mL | 12 µg/mL | 7 µg/mL | – | –
4 | – | – | – | H-PEATKCFQWQRNMRKVR-OH | – | – | – | – | Activity [8]: <99%; Activity [9]: <99%; Activity [10]: <99%; Activity [11]: >=99%; Activity [12]: >=99%; Activity [13]: <99%; Activity [14]: <99%; Activity [15]: >=99%
5 | – | – | – | H-QPEATKCFQWQRNMRKVR-OH | – | – | – | – | Activity [8]: <99%; Activity [9]: <99%; Activity [10]: <99%; Activity [11]: >=99%; Activity [12]: >=99%; Activity [13]: <99%; Activity [14]: <99%; Activity [15]: <99%
6 | 25 µg/mL | 50 µg/mL | 25 µg/mL | H-CFALKKAMKKVR-OH | – | – | – | – | –
7 | 50 µg/mL | 25 µg/mL | 25 µg/mL | H-CFAWKRNMRKVR-OH | – | – | – | – | –
8 | – | – | – | H-ATKCFQWQRNMRKVR-OH | – | – | – | – | Activity [8]: >=99%; Activity [9]: >=99%; Activity [10]: >=99%; Activity [11]: >=99%; Activity [12]: >=99%; Activity [13]: >=99%; Activity [14]: >=99%; Activity [15]: >=99%
9 | 25 µg/mL (≈ 15.3 µM) | 50 µg/mL (≈ 30.5 µM) | 25 µg/mL (≈ 15.3 µM) | CSCC[C@H](NC(=O)[C@H](CC(N)=O)NC(=O)[C@H](CCCNC(=N)N)NC(=O)[C@H](CCCN)NC(=O)[C@H](Cc1c[nH]c2ccccc12)NC(=O)[C@H](CCC(N)=O)NC(=O)[C@H](Cc1ccccc1)NC(=O)[C@@H](N)CS)C(=O)N[C@@H](CCCNC(=N)N)C(=O)N[C@@H](CCCCN)C(=O)N[C@H](C(=O)N[C@@H](CCCNC(=N)N)C(=O)O)C(C)C (H-CFQW[Orn]RNMRKVR-OH) | – | – | – | – | –

Row | Molecule | MIC99 [1] | MIC99 [2] | MIC99 [3] | MIC99 [4] | MIC99 [5] | MIC99 [6] | MIC99 [7] | other results
10 | H-CFQWQRAMRKVR-OH | 25 µg/mL | – | 25 µg/mL | 6 µg/mL | 6 µg/mL | 3.5 µg/mL | 50 µg/mL | –
11 | H-CFQWQRNMRKAR-OH | 50 µg/mL | – | 50 µg/mL | 25 µg/mL | 12 µg/mL | 3.5 µg/mL | > 100 µg/mL | –
12 | H-CFQWQRNMAKVR-OH | > 100 µg/mL | – | > 100 µg/mL | 25 µg/mL | 25 µg/mL | 7 µg/mL | > 100 µg/mL | –
13 | H-CFQWQRNMRKVA-OH | > 100 µg/mL | – | > 100 µg/mL | 25 µg/mL | 12 µg/mL | 7 µg/mL | > 100 µg/mL | –
